# Legend:
# [1] = Cytotoxicity against human HeLa cells after 3 days by XTT assay; assay type: cell-based; conditions: read-out: TC50
# Procedure, shortened: (§1)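 HeLa cells seeded at 2 × 10³ per well with twofold compound dilutions from the maximum soluble concentration, quadruplicate wells, 37 °C in 5% CO2 for 3 days until controls were confluent. Morphology also scored microscopically. MNTC is the highest dose with no toxicity or growth reduction.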
# [2] = Cytotoxicity against human HeLa cells assessed as maximum non-cytotoxic concentration after 3 days by XTT assay; assay type: cell-based
# Procedure, shortened: as §1, with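 “confluent. XTT added (final 0.15 mg/mL) for 4 h, absorbance read at 492 nm with 690 nm reference.” for “confluent.”, “microscopically. […]” for “microscopically.”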
# [3] = Therapeutic index, ratio of TC50 for human HeLa cells to IC50 for HRV 14; assay type: cell-based; conditions: read-out: TI
# Procedure, shortened: (§2)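 Therapeutic index calculated as TC50 for HeLa cells (XTT, 3 days) divided by IC50 for plaque reduction of HRV 14 or HRV 1B in HeLa cells.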
# Enterovirus A71 [4] = assay: Antiviral activity against Human enterovirus 71 infected in human Hep2 cells after 2 days by plaque reduction assay; assay type: functional, organism-based; conditions: for IC50: Enterovirus A, HEp-2, 48 h; for Activity: HEp-2
# Procedure, shortened: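 Inoculum removed, then plaque overlay with fourfold drug dilutions starting from the MNTC. Two days at 37 °C, neutral red (0.2 mg/mL in PBS pH 7.4) staining, plaques counted, triplicate wells. IC50 taken from log dose vs % plaque reduction.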
# Enterovirus A71 [5] = assay: Antiviral activity against Human enterovirus 71 infected in human Hep2 cells at maximum non-cytotoxic concentration […] by plaque reduction assay; assay type: functional, HEp-2
# [6] = Therapeutic index, ratio of TC50 for human HeLa cells to IC50 for HRV 1B; assay type: cell-based; conditions: read-out: TI; procedure, shortened: as §2
# [7] = Cytotoxicity against human Hep2 cells assessed as maximum non-cytotoxic concentration after 3 days by XTT assay; assay type: cell-based, HEp-2
# Procedure, shortened: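 Hep-2 cells grown in high-glucose DMEM, seeded at 2 × 10³ per well with twofold dilutions from the maximum soluble concentration, quadruplicate wells, 3 days at 37 °C in 5% CO2. XTT (final 0.15 mg/mL) for 4 h, read at 492/690 nm, plus microscopic scoring. MNTC is the highest dose causing no toxic effect or growth reduction.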
# rhinovirus A1B = assay: Antiviral activity against Human rhinovirus 1B infected in human HeLa cells after 3 days by plaque reduction assay; assay type: functional, organism-based; conditions: for IC50: Rhinovirus A, 72 h
# Procedure, shortened: (§3)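 HeLa monolayers infected with ATCC HRV 14 or 1B at about 100 plaques per well, 1 h adsorption at 33 °C. Inoculum removed, then plaque overlay with fourfold drug dilutions from the MNTC. Three days at 33 °C, neutral red (0.2 mg/mL, PBS pH 7.4) staining and plaque count, triplicate wells. IC50 from log dose vs % reduction relative to mock-treated control. Otherwise % inhibition at MNTC is reported.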
# rhinovirus B14 [8] = assay: Antiviral activity against Human rhinovirus 14 infected in human HeLa cells after 3 days by plaque reduction assay; assay type: functional, organism-based; conditions: for IC50: Rhinovirus B, 72 h; procedure, shortened: as §3
# rhinovirus B14 [9] = assay: Antiviral activity against Human rhinovirus 14 infected in human HeLa cells at maximum non-cytotoxic concentration after 3 days by plaque reduction assay; assay type: functional; procedure, shortened: as §3
SMILES,CC50 at 72 h [1] [µM],MNTC at 72 h [2] [µM],selectivity ratio [3],IC50 (Enterovirus A71 [4]) [µM],Activity (Enterovirus A71 [4]),inhibition (INH) (Enterovirus A71 [5]) [%],selectivity ratio [6],MNTC at 72 h [7] [µM],Activity (rhinovirus A1B),IC50 (rhinovirus A1B) [µM],Activity (rhinovirus B14 [8]),IC50 (rhinovirus B14 [8]) [µM],inhibition (INH) (rhinovirus B14 [9]) [%]
Clc1ccc(/C=C/C2=Cc3ccccc3OC2)cc1,100,50,5.44,> 50,Dose-dependent effect,49.7,250,50,Dose-dependent effect,0.4,Dose-dependent effect,18.4,
Clc1ccc(/C=C/C2=Cc3cc(Cl)ccc3OC2)cc1,50,25,6.04,> 12.5,Dose-dependent effect,46.6,7.01,12.5,Dose-dependent effect,7.13,Dose-dependent effect,8.28,
Clc1ccc(C2CCc3cc(Cl)ccc3O2)cc1 (stereo unspecified),,,,,,,,10,,,,,
Clc1ccc2c(c1)C=C(/C=C/c1ccccc1)CO2,100,50,8.95,> 50,Dose-dependent effect,30.8,8.93,50,Dose-dependent effect,11.2,Dose-dependent effect,11.2,
O=c1c(/C=C/c2ccc(Cl)cc2)coc2ccccc12,50,25,9.06,> 25,Dose-dependent effect,21.6,11,25,Dose-dependent effect,4.54,Dose-dependent effect,5.52,
O=c1c(/C=C/C=C/c2ccccc2)coc2ccccc12,50,25,3.33,> 25,Dose-dependent effect,39.8,9.49,25,Dose-dependent effect,5.27,Dose-dependent effect,15,
O=c1c(/C=C/C=C/c2ccc(Cl)cc2)coc2ccc(Cl)cc12,6.25,3.12,,> 3.12,Dose-dependent effect,46.6,8.8,3.12,Dose-dependent effect,0.71,Dose-dependent effect,> 3.12,36.2
C1=C(/C=C/C=C/c2ccccc2)COc2ccccc21,100,50,2,> 50,Dose-dependent effect,29.5,3.24,50,Dose-dependent effect,30.8,Dose-dependent effect,50,
O=c1c(/C=C/c2ccccc2)coc2ccccc12,> 200,> 200,> 45.9,> 50,Dose-dependent effect,34.6,> 64.2,50,Dose-dependent effect,3.12,Dose-dependent effect,4.36,
O=c1c(/C=C/C=C/c2ccc(Cl)cc2)coc2ccccc12,50,25,12.3,> 25,Dose-dependent effect,49.1,12.2,25,Dose-dependent effect,4.09,Dose-dependent effect,4.07,
Clc1ccc(/C=C/C=C/C2=Cc3ccccc3OC2)cc1,6.25,3.12,,> 3.12,Dose-dependent effect,32.9,2,3.12,Dose-dependent effect,3.1,Dose-dependent effect,> 3.12,30.4
Clc1ccc2c(c1)C=C(/C=C/C=C/c1ccccc1)CO2,25,12.5,,> 12.5,Dose-dependent effect,25.4,3.99,12.5,Dose-dependent effect,6.27,Dose-dependent effect,> 12.5,37.2
O=c1c(/C=C/c2ccc(Cl)cc2)coc2ccc(Cl)cc12,50,25,,> 25,Dose-dependent effect,35.7,22.2,25,Dose-dependent effect,2.19,Dose-dependent effect,> 25,24.1
Clc1ccc(/C=C/C=C/C2=Cc3cc(Cl)ccc3OC2)cc1,12.5,6.25,,> 6.25,Dose-dependent effect,39.1,23.1,6.25,Dose-dependent effect,0.54,Dose-dependent effect,> 6.25,12.8
O=c1c(/C=C/C=C/c2ccccc2)coc2ccc(Cl)cc12,100,50,,> 50,Dose-dependent effect,46.7,62.5,50,Dose-dependent effect,1.6,Dose-dependent effect,> 50,48.3
O=c1c(/C=C/c2ccccc2)coc2ccc(Cl)cc12,50,25,,> 25,Dose-dependent effect,37,15.5,25,Dose-dependent effect,3.22,Dose-dependent effect,> 25,33.1
